Structures are written as SMILES. In brackets after ≈: the same amount, converted by molar mass.

Holding throughout (format): functional
The test system of one assay is Nannizzia gypsea. As to the kind of experiment: Antifungal activity against Microsporum gypseum after 48 hrs. The gist of the method: (§1)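 Fungi grown in Sabouraud dextrose broth with compound at 37 °C for 48 h. MIC is the lowest concentration completely inhibiting visible growth.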
The next assay relates to Candida albicans. As to the kind of experiment: Antifungal activity against Candida albicans after 48 hrs. The method in brief: as §1
Assay [1] relates to Helicobacter pylori. Nature of the assay: Antibacterial activity against Helicobacter pylori SS1 after 96 hrs. To be noted: SS1, 96 h. The gist of the method: (§2)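 Agar plates inoculated with H. pylori cells suspended in saline at 10^8 cfu/mL, incubated 37 °C for 96 h microaerobically (5% O2, 10% CO2, 85% N2) alongside blank and positive controls. Triplicate tests.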
For assay [2], the system named is Helicobacter pylori. As to the kind of experiment: Antibacterial activity against metronidazole-resistant Helicobacter pylori ATCC 43504 after 96 hrs. To be noted: ATCC 43504, 96 h. The method in brief:
as §2

The next assay deals with Staphylococcus aureus. As to the kind of experiment: Antibacterial activity against Staphylococcus aureus ATCC 25923 after 18 hrs. To be noted: ATCC 25923, 18 h. The method in brief: (§3)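 Broth dilution in Mueller Hinton broth, compounds dissolved in DMSO. Cells incubated aerobically with compound at 37 °C for 18 h, with DMSO-only blank cultures. MIC is the lowest concentration giving complete inhibition of visible growth.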

Assay [3] concerns Staphylococcus epidermidis. As to the kind of experiment: Antibacterial activity against Staphylococcus epidermidis ATCC 12228 after 18 hrs. To be noted: ATCC 12228, 18 h. The gist of the method:
as §3

A further assay deals with Micrococcus luteus. As to the kind of experiment: Antibacterial activity against Micrococcus luteus ATCC 9341 after 18 hrs. To be noted: ATCC 9341, 18 h. The gist of the method:
as §3

For a further assay, the system named is Escherichia coli. As to the kind of experiment: Antibacterial activity against Escherichia coli after 18 hrs. The gist of the method:
as §3

The subject of a further assay is Shigella flexneri. Nature of the assay: Antibacterial activity against Shigella flexneri after 18 hrs. The method in brief:
as §3

The subject of a further assay is Pseudomonas aeruginosa. As to the kind of experiment: Antibacterial activity against Pseudomonas aeruginosa after 18 hrs. The gist of the method: as §3
The next assay relates to Bacillus subtilis. As to the kind of experiment: Antibacterial activity against Bacillus subtilis CMCC 63501 after 18 hrs. The gist of the method:
as §3

For `COC(=O)C1=CC[C@@]23CC[C@@H]([C@@](C)(/C=C/C=C(\C)C(=O)O)OC2=O)[C@@]3(OC(C)=O)CC1` [PSEUDOLARIC ACID B], the MIC (as a rule, the lowest concentration found to suppress growth) with Nannizzia gypsea was found to be 12.5 µg/mL (≈ 28.9 µM); against Candida albicans, 6.25 µg/mL (≈ 14.5 µM).
On to `Cc1ncc([N+](=O)[O-])n1CCO` [METRONIDAZOLE], for which the MIC worked out at 0.5 µg/mL (≈ 2.92 µM) in the assay with Helicobacter pylori [1] and 128 µg/mL (≈ 748 µM) in the assay on Helicobacter pylori [2].
For `C=CCc1ccc(O)c(-c2cc(CC=C)ccc2O)c1` [MAGNOLOL], the MIC was 12.5 µg/mL (≈ 46.9 µM) with Staphylococcus aureus; 6.25 µg/mL (≈ 23.5 µM) in [3]; 6.25 µg/mL (≈ 23.5 µM) in the assay on Micrococcus luteus; greater than 50 µg/mL against Escherichia coli; greater than 50 µg/mL in the assay with Shigella flexneri; greater than 50 µg/mL against Pseudomonas aeruginosa. In the assay with Bacillus subtilis, this molecule yielded a minimal inhibitory concentration (MIC) of 12.5 µg/mL (≈ 46.9 µM).
For `C=CC1=C(C)C(=O)C=C2[C@]1(OO)CC[C@H](C(=C)C)[C@@]2(C)CCC(=O)OC` [TRIGONOCHINENE C], the MIC in the assay with Helicobacter pylori [1] is 50 µg/mL (≈ 139 µM); with Helicobacter pylori [2] it was 50 µg/mL (≈ 139 µM); with Staphylococcus aureus it was 50 µg/mL (≈ 139 µM); in assay [3], 25 µg/mL (≈ 69.4 µM); with Micrococcus luteus, 12.5 µg/mL (≈ 34.7 µM); against Escherichia coli, greater than 50 µg/mL. Moreover, the MIC is greater than 50 µg/mL against Shigella flexneri; greater than 50 µg/mL in the assay on Pseudomonas aeruginosa; greater than 50 µg/mL in the assay with Nannizzia gypsea; 12.5 µg/mL (≈ 34.7 µM) in the assay on Bacillus subtilis; greater than 50 µg/mL against Candida albicans.
As to `C=CC1=C(C)C(=O)C=C2[C@]13O[C@H]3C[C@H](C(=C)C)[C@@]2(C)CCC(=O)OC` [TRIGONOCHINENE D], the MIC in the assay with Helicobacter pylori [1] was 25 µg/mL (≈ 73 µM); with Helicobacter pylori [2] it was 50 µg/mL (≈ 146 µM); with Staphylococcus aureus, greater than 50 µg/mL; in assay [3] it was greater than 50 µg/mL; with Micrococcus luteus it was greater than 50 µg/mL; against Escherichia coli, greater than 50 µg/mL. Also, the MIC with Shigella flexneri, in the assay on Pseudomonas aeruginosa, against Nannizzia gypsea, in the assay with Bacillus subtilis and against Candida albicans was greater than 50 µg/mL throughout.
In the case of `C=Cc1c(C)c(O)cc2c1CC[C@H](C(=C)C)[C@@]2(C)CCC(=O)O`, the MIC in the assay with Helicobacter pylori [1] was 25 µg/mL (≈ 79.5 µM); in the assay with Helicobacter pylori [2], greater than 50 µg/mL; with Staphylococcus aureus, greater than 50 µg/mL; in assay [3] it was greater than 50 µg/mL; with Micrococcus luteus it was greater than 50 µg/mL; in the assay on Escherichia coli, greater than 50 µg/mL. Moreover, the MIC in the assay on Shigella flexneri, against Pseudomonas aeruginosa, in the assay on Nannizzia gypsea, against Bacillus subtilis and in the assay on Candida albicans was greater than 50 µg/mL in each case.
For `C=CC1=C(C)C(=O)C=C2[C@@]1(O)CC[C@H](C(=C)C)[C@@]2(C)CCC(=O)OC` [TRIGONOCHINENE A], the MIC in the assay with Helicobacter pylori [1] is 25 µg/mL (≈ 72.6 µM); in the assay with Helicobacter pylori [2], 50 µg/mL (≈ 145 µM); in the assay on Staphylococcus aureus, greater than 50 µg/mL; in assay [3], greater than 50 µg/mL; against Micrococcus luteus, greater than 50 µg/mL; in the assay on Escherichia coli, greater than 50 µg/mL. Further, the minimal inhibitory concentration (MIC) against Shigella flexneri, against Pseudomonas aeruginosa, in the assay with Nannizzia gypsea, with Bacillus subtilis and against Candida albicans was greater than 50 µg/mL throughout.
For `C=Cc1c(C)c(O)cc2c1CC[C@H](C(=C)C)[C@@]2(C)CCC(=O)OC`, the MIC with Helicobacter pylori [1] was 25 µg/mL (≈ 76.1 µM); against Helicobacter pylori [2] it was 50 µg/mL (≈ 152 µM); against Staphylococcus aureus, 12.5 µg/mL (≈ 38.1 µM); in assay [3], 6.25 µg/mL (≈ 19 µM); against Micrococcus luteus, 6.25 µg/mL (≈ 19 µM); with Escherichia coli, greater than 50 µg/mL. Also, the MIC in the assay with Shigella flexneri was greater than 50 µg/mL; against Pseudomonas aeruginosa it was greater than 50 µg/mL; in the assay on Nannizzia gypsea it was 50 µg/mL (≈ 152 µM); in the assay on Bacillus subtilis, 3.12 µg/mL (≈ 9.5 µM); in the assay on Candida albicans it was greater than 50 µg/mL.
Take `COc1cc2c(cc(OC)c3cc(C)c(O)cc32)c(C)c1O` [TRIGONOCHINENE E]: the MIC against Helicobacter pylori [1] was 25 µg/mL (≈ 83.8 µM); against Helicobacter pylori [2] it was greater than 50 µg/mL; against Staphylococcus aureus, 6.25 µg/mL (≈ 20.9 µM); in assay [3], 6.25 µg/mL (≈ 20.9 µM); in the assay with Micrococcus luteus, 12.5 µg/mL (≈ 41.9 µM); with Escherichia coli, greater than 50 µg/mL. For the same molecule, the MIC was greater than 50 µg/mL against Shigella flexneri; greater than 50 µg/mL against Pseudomonas aeruginosa; 6.25 µg/mL (≈ 20.9 µM) in the assay on Nannizzia gypsea; greater than 50 µg/mL with Bacillus subtilis; 12.5 µg/mL (≈ 41.9 µM) in the assay with Candida albicans.
As for `C=CC1=C(C)C(=O)C=C2[C@]1(O)CC[C@H](C(=C)C)[C@@]2(C)CCC(=O)OC` [TRIGONOCHINENE B], the MIC is 12.5 µg/mL (≈ 36.3 µM) against Helicobacter pylori [1]; 25 µg/mL (≈ 72.6 µM) against Helicobacter pylori [2]; greater than 50 µg/mL in the assay on Staphylococcus aureus; greater than 50 µg/mL in [3]; greater than 50 µg/mL against Micrococcus luteus; greater than 50 µg/mL in the assay on Escherichia coli. Further, the MIC in the assay with Shigella flexneri, in the assay with Pseudomonas aeruginosa, against Nannizzia gypsea, against Bacillus subtilis and in the assay on Candida albicans was greater than 50 µg/mL each time.

The record behind these values is ChEMBL document CHEMBL1155834, “Antimicrobial diterpenes from Trigonostemon chinensis” (2008).
